Bioassay records as filed in PubChem BioAssay.
The list is not random: actives were taken first. Their share in the collection is about 0.83%.
OXTR potentiate – potentiators of human oxytocin receptor | CHO-OTR cells, Fluo-8 calcium fluorescence, potentiator mode; 0% = oxytocin EC15, 100% = EC100 | activation, % at 3 µM | 320,000 compounds, 0.061% hits;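 active means activation above that plate's cutoff, the mean activation of tested compounds plus 3 SD, cut at about 6.6% in these data, passing the limit was not always enough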;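 further: 100% uses oxytocin at 75 nM as the full agonist control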
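System: human OTR in CHO cells / Also added: sub-maximal oxytocin, roughly EC15 / Control set: EC15 oxytocin low, 75 nM oxytocin high / Schedule: 6 min compound pre-incubation at room temperature, 100 s kinetic read / Compound: single-point 3.0 µM / Replication: singlicate / Technique: Fluo-8 calcium dye fluorescence / Read-out basis: % activation of max/min ratio relative to oxytocin controls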
TRPML3 agonist – activates the human TRPML3 channel; AID 1448; Q8TDD5; 220,000 compounds, 0.29% hits; activation, % at 3 µM; HEK293 TRPML3-YFP, Fluo-8 calcium fluorescence; 100% = the carbachol control signal;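 active means activation above its plate's cutoff, the mean activation of the plate's test wells plus 3 SD, cut at about 12% in these data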;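 further: 0% = DMSO only wells and 100% = carbachol wells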
Target sequence (Q8TDD5 whole entry, looked up): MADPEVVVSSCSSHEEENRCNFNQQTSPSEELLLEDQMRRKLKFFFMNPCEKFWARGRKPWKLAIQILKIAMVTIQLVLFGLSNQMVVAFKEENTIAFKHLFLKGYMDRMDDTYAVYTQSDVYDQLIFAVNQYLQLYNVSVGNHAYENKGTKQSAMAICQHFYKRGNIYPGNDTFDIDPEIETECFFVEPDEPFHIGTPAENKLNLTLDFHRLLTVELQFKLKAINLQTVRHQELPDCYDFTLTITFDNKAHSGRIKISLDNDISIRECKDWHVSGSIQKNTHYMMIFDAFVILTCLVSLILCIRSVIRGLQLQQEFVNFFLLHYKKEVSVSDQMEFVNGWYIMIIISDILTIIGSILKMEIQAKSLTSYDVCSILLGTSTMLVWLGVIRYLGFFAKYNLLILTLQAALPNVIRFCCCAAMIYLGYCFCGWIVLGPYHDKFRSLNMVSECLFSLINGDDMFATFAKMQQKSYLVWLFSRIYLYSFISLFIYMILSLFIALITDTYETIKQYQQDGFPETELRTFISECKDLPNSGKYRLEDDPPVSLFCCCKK
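Material: HEK293 cells stably carrying human TRPML3-YFP; compound dosing: single dose, 3 µM final nominal compound, 0.3% DMSO final; incubation: 1-h 37 °C dye load, 5-s basal, 120-s post-compound reads; technique: Fluo-8 intracellular calcium fluorescence, excitation 470-495 nm, emission 515-575 nm; read-out basis: percent activation from peak-to-basal fluorescence ratio, scaled between DMSO and carbachol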
V1R ag counter – V1a receptor agonism, counter-screen for OXTR agonists | CHO-V1R cells, Fluo-8 calcium fluorescence, agonist mode; 0% DMSO, 100% 3 nM vasopressin | activation, % at 3 µM | 320,000 compounds, 0.25% hits | AID 2797;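 active means activation above the mean activation of all tested compounds plus 3 SD, per screening run, cut at about 20% in these data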;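 further: signal is peak over basal fluorescence ratio across a 100 second FLIPR read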
CRFBP-R2 agonist – agonists of human CRF-binding protein/CRF-R2 receptor complex | 350,000 compounds, 0.46% hits | HEK293 CRF-R2/CRF-BP, calcium dye fluorescence (FLIPR); percent of saturating CRF peptide response | activation, % at 13.2 µM;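 active means activation of at least 50%, plus an integration ratio under a set limit after plate pattern correction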;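 further: plate controls were neutral control wells without compound for no effect and CRF at EC100 for full effect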
TRPN1 ag – zebrafish TRPN1 (NompC) channel agonism; HEK293 zebrafish TRPN1-YFP, Fluo-8 calcium fluorescence; 100% = response to 87 µM carbachol; activation, % at 3 µM; 220,000 compounds, 0.18% hits; AID 1424;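 active means activation above its plate's cutoff, the mean activation of test wells on that plate plus 3 SD, cut at about 19% in these data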;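 further: 0% = DMSO alone and 100% = 87 µM carbachol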
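Assay system: Zebrafish TRPN1-YFP in HEK293 cells | Incubation: Dye loading 1 h at 37 °C, then 30 min room temperature | Measured by: Kinetic Fluo-8 fluorescence, ex 470-495, em 515-575 nm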
OXTR ag – human OXTR agonism | P30559 | CHO-OTR cells, Fluo-8 calcium fluorescence; normalized: DMSO 0%, oxytocin 100% | activation, % at 3 µM | 320,000 compounds, 0.32% hits | AID 2435;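 active means activation above the mean of all tested compounds plus 3 SD, cutoff set per screening run, cut at about 20% in these data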;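 further: peak over basal fluorescence ratio from a 100 s FLIPR kinetic read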
An asterisk follows results filed as active; . = no result given; + = active, no number.

SMILES	OXTR potentiate	TRPML3 agonist	V1R ag counter	CRFBP-R2 agonist	TRPN1 ag	OXTR ag
CCOC(=O)N1CCN(C(=O)c2c[nH]c3ccc(S(=O)(=O)N(C)c4ccccc4C)cc3c2=O)CC1	-3	.	0	0	.	0
CCOC1=C/C(=C/c2c(N)n3nc(-c4ccccc4)sc3nc2=O)C=CC1=O	.	0	.	73*	1	.
COc1ccc2c(c1)c(CC(=O)Nc1ccccc1OC)c(C)n2C(=O)c1ccc(Cl)cc1	0	0	2	2	0	-1
COc1ccccc1N(CC(=O)NC(C)(C)C)S(=O)(=O)c1cccs1	-8	0	-2	-1	42*	-3
CCN(C[C@H]1N[C@@](Cc2ccccc2)(C(=O)OC)[C@H]2C(=O)N(Cc3ccccc3)C(=O)[C@@H]12)C(=O)C1CCCCC1	-6	.	-1	110*	.	-2
Cc1onc(-c2ccccc2)c1C(=O)NNC(=S)NC(=O)/C=C/c1cccs1	-11	0	24*	34	0	29*
O=C(C1CCCC1)N1CCCC(Nc2ccccc2)C1 (configuration not stated)	-1	.	0	-1	.	0
CN(C)c1ccc2c(c1)OC(N)=C(C#N)C2c1cccc(F)c1 (configuration not stated)	-4	6	13	79*	14	18
O=C1C=C(c2ccccc2)C(c2ccccc2)C1O (configuration not stated)	.	.	.	77*	.	.
Cc1ccccc1/C=C/c1cc[n+](C)cc1	-9	0	0	1	0	0
Cc1cccc(C(=O)NNC(=O)c2ccc(Br)cc2)c1	-9	1	-1	-5	0	-1
C=C1C(=O)C=C2CN(C(=O)c3ccccc3)[C@@](Cc3ccc(F)cc3)(C(=O)OC)[C@@H]12	-17	5	81*	31	37*	69*
CN1C2CCC1/C(=C/c1cccn1C)C(=O)/C2=C\c1cccn1C	-13	4	45*	237*	5	45*
CCOc1ccc(N/C(N)=N/c2nc(C)cc(C)n2)cc1	-24	.	10	141*	.	7
O=[N+]([O-])c1cccc(-c2ccc(/C=N/Nc3nc(N4CCCCC4)nc(N4CCCCC4)n3)o2)c1	-6	1	1	-1	0	0
CC(C)/C=C1\CC/C(=C\c2ccc(N(C)C)cc2)C1=O	-17	8	59*	166*	22*	69*
C[C@@H](N)C(=O)NC[C@H]1CC[C@H](C(=O)N[C@@H](Cc2ccccc2)C(=O)O)CC1	.	.	.	16	.	.
CCOC(=O)c1c(NC(=O)CN2C(=O)NC(C)(c3ccc(OC(F)F)cc3)C2=O)sc(C)c1C (configuration not stated)	-11	3	20*	17	9	27*
Cc1ccc(C(=O)CSc2cc(C)[nH]c(=O)n2)cc1	-1	.	-1	0	.	-2
CSC1=NSC2=NC(=O)/C(=C/c3coc4ccc(O)cc4c3=O)C(=N)N12	-19	1	77*	79*	1	104*
OCCN(CCO)c1nc(N2CCCCC2)c2nc(N(CCO)CCO)nc(N3CCCCC3)c2n1	-4	6	15	179*	11	16
COC(=O)c1cc(NC(=O)c2ccc(OC)cc2)c(=O)oc1C	-10	1	1	-1	1	-1
CC(=O)N/C(=C\c1ccccc1)C(=O)OCC(=O)Nc1cc(S(=O)(=O)N(C)C)ccc1C	-8	.	4	2	.	5
CN1CCN(CCNC(=O)c2cn(Cc3ccccc3F)nn2)CC1	-8	1	0	5	0	0
O=C(N/N=C/C1=C(N2CCOCC2)C(=C\c2ccccc2)/CC1)Nc1ccccc1	-3	1	0	1	2	0
SMILES	OXTR potentiate	TRPML3 agonist	V1R ag counter	CRFBP-R2 agonist	TRPN1 ag	OXTR ag
O=C(c1ccccc1)c1nn(-c2ccccc2)c2nnc(Cc3ccccc3)c(=O)n12	2	-2	0	-1	-1	-1
COC(=O)[C@@]1(Cc2ccc(OC)cc2)[C@@H]2C(=CC(=O)[C@H]2CC(=O)C(=O)N(C)C)CN1C(=O)c1ccccc1	-6	1	1	0	1	0
CC(C)c1cc(-c2cc(C(=O)NCc3ccccc3)on2)nc(NCC2CC2)n1	-18	.	35*	96*	.	31*
Cc1ccc(/C=C2\Oc3c(ccc(O)c3CN3CCN(CCO)CC3)C2=O)cc1	1	1	2	86*	0	1
O=c1c(/C=N/Nc2ccccc2)c(Sc2nnnn2-c2ccccc2)nc2ccccn12	.	1	.	99*	0	.
CC(=O)Nc1ccc(N/C(N)=N/c2nc(C)cc(C)n2)cc1	-8	1	1	-2	1	0
CN1CCN(Cc2c(O)ccc3cc(-c4ccccn4)c(=O)oc23)CC1	-9	0	1	63*	0	-1
CC1=CC(=O)C(C(C)=Nc2ccccc2[N+](=O)[O-])C(=O)O1 (configuration not stated)	.	.	.	1	.	.
COCc1cc(C)n(CC(=O)Nc2ccc(N3CCOCC3)cc2)c(=O)c1C#N	-8	.	1	2	.	0
C[C@H]1[C@@H](c2ccccc2)Oc2ccc(Cl)cc2S(=O)(=O)N1Cc1ccc(F)cc1F	.	.	.	10	.	.
CC(C)C[C@H](NC(=O)N1CCn2c1nc1ccccc12)C(=O)N[C@@H](Cc1ccccc1)C(=O)O	-4	.	0	-1	.	0
COc1ccc2nc(C)cc(NCc3ccc(F)cc3)c2c1	-12	.	10	73*	.	11
CC1(c2ccc(OC(F)F)cc2)NC(=O)N(CC(=O)Nc2cccc(F)c2)C1=O (configuration not stated)	-16	.	31*	136*	.	53*
CCCn1c(=NC(=O)c2ccncc2)c(C#N)cc2c(=O)n3cccc(C)c3nc21	.	.	.	-1	.	.
CCOC(=O)N1CCN(C(=O)COc2ccc(Cl)c(C)c2)CC1	-18	1	1	0	0	0
Cc1ccc(C(=O)N/C(=C\c2ccc(-c3ccc([N+](=O)[O-])cc3)o2)C(=O)NC2CCS(=O)(=O)C2)cc1 (configuration not stated)	-7	2	2	95*	2	1
COC1=C/C(=C/c2c(N)n3c(nc2=O)sc2cc(S(C)(=O)=O)ccc23)C=CC1=O	-4	3	1	96*	6	1
NC(=O)c1cc2ccc(O)cc2oc1=NCc1ccccc1	-10	0	4	319*	1	6
CN1CCC(Oc2ccc(Sc3ccccc3)cc2)CC1	-9	3	11	0	5	22*
COc1ccc(NS(=O)(=O)c2ccc(O)c(NC(=O)c3cc4c(C)nn(-c5ccc(F)cc5)c4s3)c2)cc1	0	0	0	93*	0	1
Cc1ccc(Cn2c(=N)n(CC(O)COc3ccccc3)c3ccccc32)cc1 (configuration not stated)	-12	0	28*	0	2	28*
Cn1cccc1/C=N/n1c(-c2ccc(Cl)cc2)n[nH]c1=S	-14	-1	9	3	-1	6
